The source of these data is ChEMBL document CHEMBL4425094, “Novel Benzo[a]quinolizidine Analogs Induce Cancer Cell Death through Paraptosis and Apoptosis” (J Med Chem, 2016).

A value given as a limit tells only on which side of the number the result lay.

One test relates to HeLa. The experiment in a line: Cytotoxicity against human HeLa cells assessed as cell growth inhibition after 24 hrs by MTT assay. Type of test: functional, cell-based. The method in brief:
(§1)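 Cells seeded 24 h in RPMI 1640 + 10% FBS. RWPE-1 was kept in K-SFM with bovine pituitary extract and EGF. Cells then exposed to compounds for 24 h at 37 °C, 5% CO2, with DMSO vehicle and docetaxel as positive control. MTT added for 4 h, absorbance read at 570 nm. Triplicate runs, IC50 reported as mean of three experiments.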

For a further test, the system named is DU-145. The experiment in a line: Cytotoxicity against human DU145 cells assessed as cell growth inhibition after 24 hrs by MTT assay. Type of test: functional, cell-based. The following applies: DU-145, 24 h. The method in brief:
as §1
(Tetrazolium assays rely on reduction of a dye to a coloured formazan, in cell work by metabolically active cells.)

In another test the test system is MDA-MB-231. The experiment in a line: Cytotoxicity against human MDA-MB-231 cells assessed as cell growth inhibition after 24 hrs by MTT assay. Type of test: functional, cell-based. The settings on record: MDA-MB-231, 24 h. A digest of the protocol: as §1
For another test, the system named is PC-3. The experiment in a line: Cytotoxicity against human PC3 cells assessed as cell growth inhibition after 24 hrs by MTT assay. Type of test: functional, cell-based. The settings on record: PC-3, 24 h. The method in brief: as §1
The next test has as its system RWPE-1. In words: Cytotoxicity against human RWPE1 cells assessed as cell growth inhibition after 24 hrs by MTT assay. The settings on record: RWPE-1, 24 h. Type of test: cell-based. A digest of the protocol: as §1
For the next test, the system named is MCF7. The experiment in a line: Cytotoxicity against human MCF7 cells assessed as cell growth inhibition after 24 hrs by MTT assay. Type of test: functional, cell-based. The settings on record: MCF7, 24 h. The method in brief:
as §1

For a further test, the system named is K562. In words: Cytotoxicity against human K562 cells assessed as cell growth inhibition after 24 hrs by MTT assay. Type of test: functional, cell-based. The settings on record: K562, 24 h. The method in brief:
as §1

Usually IC50 stands for the concentration that gives 50% inhibition.

Turning to `O=[N+]([O-])c1ccc([C@@H]2C[C@@H](O)C[C@H]3c4cc(OCc5ccccc5)c(OCc5ccccc5)cc4CCN23)cc1`, the IC50 in the test with HeLa, in the test on DU-145, in the test on MDA-MB-231, with PC-3, in the test with RWPE-1 and with MCF7 was more than 20 µM throughout. For the same molecule, in the test with K562, the IC50 is more than 20 µM.
Take `CCC[C@@H]1C[C@H](O)C[C@H]2c3cc(OCc4ccccc4)c(OCc4ccccc4)cc3CCN12`: the IC50 came out at 5.49 µM with HeLa, 6.72 µM in the test with MDA-MB-231 and 3.88 µM in the test with K562.
Regarding `C[C@@]1(O)C[C@@H](c2ccccc2)N2CCc3cc(OCc4ccccc4)c(OCc4ccccc4)cc3[C@@H]2C1`, the IC50 worked out at 6.57 µM in the test with HeLa; 11.6 µM in the test on DU-145; 5.48 µM in the test with MDA-MB-231; 2.02 µM in the test on RWPE-1; 9.2 µM in the test with MCF7; 1.98 µM in the test on K562.
Regarding `O=C1C[C@@H](c2ccccc2)N2CCc3cc4c(cc3[C@@H]2C1)OCO4` (relative stereo), the IC50 in the test with HeLa, in the test with DU-145, in the test with MDA-MB-231, in the test on PC-3, with RWPE-1 and with MCF7 was more than 20 µM in each case. In addition, in the test with K562, the half-maximal inhibitory concentration (IC50) is more than 20 µM.
Take `CCCCCCOc1cc2c(cc1OCCCCCC)[C@@H]1C[C@H](O)C[C@@H](C)N1CC2`: the half-inhibitory concentration (IC50) in the test on HeLa, in the test on DU-145, in the test on MDA-MB-231, with PC-3, in the test with RWPE-1 and with MCF7 was more than 20 µM in each case. In addition, in the test on K562, the IC50 was more than 20 µM.
Regarding `C[C@@H]1CC(=O)C[C@H]2c3cc(OCc4cc(C(F)(F)F)cc(C(F)(F)F)c4)c(OCc4cc(C(F)(F)F)cc(C(F)(F)F)c4)cc3CCN12` (relative stereo), the concentration for half-maximal inhibition (IC50) in the test on HeLa, in the test with DU-145, in the test on MDA-MB-231, in the test with PC-3, in the test on RWPE-1 and in the test on MCF7 was more than 20 µM in each case. Moreover, in the test on K562, the 50% inhibitory concentration (IC50) is more than 20 µM.
For `COc1ccc([C@@H]2CC(=O)C[C@H]3c4cc(OCc5cc(F)cc(F)c5)c(OCc5cc(F)cc(F)c5)cc4CCN23)cc1OC` (relative stereo), the IC50 in the test with HeLa, in the test with DU-145, in the test with MDA-MB-231, with PC-3, in the test on RWPE-1 and with MCF7 was more than 20 µM each time. In addition, in the test on K562, the concentration for half-maximal inhibition (IC50) is more than 20 µM.
In the case of `O[C@H]1C[C@@H](c2ccccc2)N2CCc3cc(OCc4ccccc4)ccc3[C@@H]2C1`, the IC50 in the test with HeLa, in the test with DU-145, in the test on MDA-MB-231, in the test with PC-3, with RWPE-1 and with MCF7 was more than 20 µM each time. In the test on K562, the concentration for half-maximal inhibition (IC50) is more than 20 µM.
For `O=[N+]([O-])c1ccc([C@@H]2C[C@H](O)C[C@H]3c4cc(OCc5ccccc5)c(OCc5ccccc5)cc4CCN23)cc1`, the half-inhibitory concentration (IC50) in the test with HeLa, in the test with DU-145, with MDA-MB-231, in the test on PC-3, with RWPE-1 and in the test with MCF7 was more than 20 µM each time. Moreover, the IC50 in the test on K562 was more than 20 µM.
In the case of `CC[C@@H]1C[C@H](O)C[C@H]2c3cc(OCc4ccccc4)c(OCc4ccccc4)cc3CCN12`, the IC50 was determined as 5.27 µM in the test on HeLa; 3.37 µM in the test with DU-145; 10.2 µM in the test on MDA-MB-231; 3.52 µM with PC-3; 3.02 µM in the test with MCF7; 3.81 µM in the test with K562.
As to `C[C@@H]1C[C@@](C)(O)C[C@H]2c3cc(OCc4ccc(C(C)(C)C)cc4)c(OCc4ccc(C(C)(C)C)cc4)cc3CCN12`, the IC50 with HeLa stood at 0.91 µM; in the test with DU-145, 1.46 µM; in the test on MDA-MB-231 it was 0.98 µM; with PC-3, 1.11 µM; in the test with RWPE-1, 4.03 µM; in the test on MCF7, 2.61 µM. Moreover, in the test with K562, the half-inhibitory concentration (IC50) is 1.35 µM.
Take `C[C@@H]1C[C@@H](O)C[C@H]2c3cc4c(cc3CCN12)OCO4`: the concentration for half-maximal inhibition (IC50) in the test on HeLa, in the test with DU-145, in the test on MDA-MB-231, with PC-3, in the test on RWPE-1 and in the test on MCF7 was more than 20 µM throughout. The IC50 with K562 is more than 20 µM.
With `O=C1C[C@@H](c2ccccc2)N2CCc3cc(OCc4ccccc4)c(OCc4ccccc4)cc3[C@@H]2C1` (relative stereo), the half-maximal inhibitory concentration (IC50) with HeLa, in the test with DU-145, in the test with MDA-MB-231, in the test on PC-3, in the test on RWPE-1 and in the test on MCF7 was more than 20 µM in each case. The IC50 with K562 was more than 20 µM.
On to `C[C@@H]1CC(=O)C[C@H]2c3cc(OCc4ccc(Br)cc4)c(OCc4ccc(Br)cc4)cc3CCN12` (relative stereo), for which the IC50 in the test with HeLa, in the test with DU-145, in the test with MDA-MB-231, in the test with PC-3, in the test with RWPE-1 and in the test on MCF7 was more than 20 µM each time. Besides, the IC50 with K562 is more than 20 µM.
Regarding `C[C@@H]1C[C@@](C)(O)C[C@H]2c3cc(OCc4cc(F)cc(F)c4)c(OCc4cc(F)cc(F)c4)cc3CCN12`, the half-maximal inhibitory concentration (IC50) in the test with HeLa worked out at 1.29 µM; in the test on DU-145, 1.33 µM; with MDA-MB-231, 2.81 µM; with PC-3, 1.29 µM; in the test on RWPE-1 it was 4.45 µM; in the test on MCF7, 1.98 µM. Moreover, the half-inhibitory concentration (IC50) with K562 worked out at 1.13 µM.
For the molecule `CCC[C@@H]1CC(=O)C/C=C(/CC)[C@H]2c3cc(OCc4ccccc4)c(OCc4ccccc4)cc3CCN12` (relative stereo), the 50% inhibitory concentration (IC50) with HeLa, with DU-145, in the test on MDA-MB-231, with PC-3, in the test on RWPE-1 and in the test with MCF7 was more than 20 µM in each case. Moreover, in the test with K562, the half-maximal inhibitory concentration (IC50) was more than 20 µM.
On to `C[C@@H]1CC(=O)C[C@H]2c3cc4c(cc3CCN12)OCO4` (relative stereo), for which the half-inhibitory concentration (IC50) in the test on HeLa, in the test on DU-145, with MDA-MB-231, in the test with PC-3, with RWPE-1 and with MCF7 was more than 20 µM each time. In addition, the half-inhibitory concentration (IC50) in the test on K562 was more than 20 µM.
For `COc1ccc([C@@H]2CC(=O)C[C@H]3c4cc(OCc5ccccc5)c(OCc5ccccc5)cc4CCN23)cc1OC` (relative stereo), the half-maximal inhibitory concentration (IC50) in the test on HeLa, in the test on DU-145, in the test with MDA-MB-231, in the test on PC-3, in the test on RWPE-1 and in the test on MCF7 was more than 20 µM throughout. Also, the IC50 in the test on K562 is more than 20 µM.
In the case of `C[C@@H]1C[C@H](O)C[C@H]2c3cc(OCc4cc(F)cc(F)c4)c(OCc4cc(F)cc(F)c4)cc3CCN12`, the figures for the IC50 with HeLa, with MDA-MB-231 and with K562 were 3.04 µM, 3.16 µM and 2.29 µM, respectively.
Take `CCC[C@@H]1C[C@@](C)(O)C[C@H]2c3cc(OCc4ccccc4)c(OCc4ccccc4)cc3CCN12`: the concentration for half-maximal inhibition (IC50) with HeLa came out at 6.34 µM; in the test with MDA-MB-231, 2.37 µM; in the test on K562, 6.81 µM.
With `C[C@@H]1C[C@H](O)C[C@H]2c3cc(OCc4ccccc4)c(OCc4ccccc4)cc3CCN12`, the IC50 in the test with HeLa stood at 1.06 µM; with DU-145, 1.95 µM; in the test with MDA-MB-231 it was 7.22 µM; in the test with PC-3, 7.67 µM; in the test on MCF7, 2.5 µM; in the test with K562, 3.26 µM.
In the case of `CCC[C@@H]1C[C@@H](O)/C=C\C(CC)[C@H]2c3cc(OCc4ccccc4)c(OCc4ccccc4)cc3CCN12` (some centres undefined), the 50% inhibitory concentration (IC50) in the test with HeLa came to 3.43 µM; in the test on MDA-MB-231, 2.72 µM; in the test on K562, 5.61 µM.
Consider `C[C@@H]1C[C@H](O)C[C@H]2c3cc(OCc4ccc(Br)cc4)c(OCc4ccc(Br)cc4)cc3CCN12`, for which the concentration for half-maximal inhibition (IC50) in the test on HeLa was 2.88 µM; in the test on MDA-MB-231, 2.25 µM; in the test with RWPE-1, 2.89 µM; in the test on K562, 3.15 µM.
On to `C[C@@H]1C[C@@](C)(O)C[C@H]2c3cc(OCc4ccccc4)c(OCc4ccccc4)cc3CCN12`, for which the IC50 in the test on HeLa turned out to be 5.21 µM; in the test with DU-145 it was 2.11 µM; with MDA-MB-231, 6.47 µM; with PC-3, 2.6 µM; in the test on MCF7, 1.39 µM.
Turning to `C[C@@H]1C[C@H](O)C[C@H]2c3cc(OCc4ccc(C(C)(C)C)cc4)c(OCc4ccc(C(C)(C)C)cc4)cc3CCN12`, the IC50 in the test on HeLa worked out at 2.56 µM; in the test with MDA-MB-231 it was 1.46 µM; in the test on K562 it was 2.88 µM.
For `CCC[C@@H]1C[C@@H](O)C[C@H]2c3cc(OCc4ccccc4)c(OCc4ccccc4)cc3CCN12` the same measures were 2.38 µM, 2.57 µM and 2.32 µM.
Take `C[C@@H]1CC(=O)C[C@H]2c3cc(OCc4ccccc4)c(OCc4ccccc4)cc3CCN12` (relative stereo): the IC50 with HeLa is 2.99 µM; in the test with DU-145, 4.25 µM; in the test on MDA-MB-231 it was 2.52 µM; in the test with PC-3 it was 2.27 µM; in the test on MCF7 it was 2.23 µM; in the test with K562, more than 20 µM.
With `CC1(C)C[C@@H](O)C[C@H]2c3cc(OCc4ccccc4)c(OCc4ccccc4)cc3CCN21` (relative stereo), the IC50 in the test with HeLa is 7.22 µM; in the test with MDA-MB-231, 5.01 µM; in the test on K562, 5.44 µM.
